Measured values from ChEMBL document CHEMBL1143430, “Synthesis and free radical scavenging activity of some new spiropyranocoumarins” (Bioorg Med Chem Lett, 2008).

Key:
[1] = system: Radical scavenging activity; assay: Antioxidant activity assessed as DPPH free radical scavenging activity after 20 mins; format: functional
Summary of the method: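 Test compound at 5–200 μM mixed with an equal volume of 200 μM DPPH in ethanol, incubated 20 min at room temperature; absorbance read at 517 nm (also at 30, 45 and 60 min). IC50 = concentration giving 50% inhibition of 200 μM DPPH, from linear regression over at least five concentrations in triplicate; mean ± SD of at least three experiments.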

[2] = Antioxidant activity assessed as inhibition of xanthine-xanthine oxidase generated superoxide anion radical production at 0.5 mM; format: functional
Summary of the method: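 Superoxide generated enzymically by xanthine oxidase (0.07 U ml⁻¹, added to start the reaction) with 200 μM xanthine and 600 μM NBT in 0.1 phosphate buffer, pH 7.4. Read-out was the NBT reduction product.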

IC50 [1] [µM] | Compound | inhibition [2] [%]
130 | O=c1cc(O)c2ccc3c(c2o1)C=CC1(O3)C2CC3CC(C2)CC1C3 (configuration not stated) | 37.3
201 | O=c1cc(O)c2ccc3c(c2o1)C=CC1(CCCCC1)O3 | < 10
166 | O=c1cc(O)c2ccc3c(c2o1)[C@@H](O)[C@@H](O)C1(O3)C2CC3CC(C2)CC1C3 (some centres not stated) | 48.3
182 | O=c1cc(O)c2ccc3c(c2o1)C=CC1(CCCC1)O3 | < 10

More lines, now with the values behind:

Compound | IC50 [1] [µM] | inhibition [2] [%]
Cc1cc(C(C)(C)C)c(O)c(C(C)(C)C)c1 [BUTYLATED HYDROXYTOLUENE] | 83.8 | –
O=c1cc(O)c2ccc3c(c2o1)[C@@H](O)[C@@H](O)C1(CCCC1)O3 | 97.8 | 63.5
O=c1cc(O)c2ccc3c(c2o1)[C@@H](O)[C@@H](O)C1(CCCCCC1)O3 | 158 | 35.8
O=c1cc(O)c2ccccc2o1 [4-HYDROXYCOUMARINS] | 124 | 19.4
Oc1ncnc2[nH]ncc12 | – | 42.3
O=c1cc(O)c2ccc3c(c2o1)C=CC1(CCCCCC1)O3 | 202 | < 10
O=c1ccc2ccc(O)cc2o1 [UMBELLIFERONE] | > 400 | 32.6
O=c1cc(O)c2ccc3c(c2o1)[C@@H](O)[C@@H](O)C1(CCCCC1)O3 | 161 | 51.7
